Measurements: the array DNA melting data of Ke et al. (doi:10.1101/2024.01.08.574731)

Experiments:
[1] = melting temperature; fluorescence melt of hairpins on a sequencing array, two-state fit, raised by 9.35 °C to match UV melts; conditions: sodium 0.088 M
Procedure, shortened: (§1)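 Cy3 fluorescence of library hairpins on a sequenced MiSeq flow cell, with annealed Cy3 and quencher oligos, was imaged in 50 mM Na-HEPES pH 8.0, 25 mM NaCl in 2.5 °C steps up to 60 °C. Signals were normalised to pre-quench Cy3 and to control variants. Melting temperature and folding enthalpy came from bootstrapped two-state fits, inverse-variance combined over four replicates. Fitted temperatures were raised by 9.35 °C to match UV melts.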

[2] = folding enthalpy; higher = less favourable; fluorescence melt of hairpins on a sequencing array, two-state fit; conditions: sodium 0.088 M
Procedure, shortened: as §1

Sequence	Tm [1] [°C]	folding enthalpy [2] [kcal/mol]
GATCTATTAATAGATC ((((((....))))))	45.2	-37.8
GACGTCGGAAACGACGCC (.(((((....))))).)	50.7	-11.6
GGGACAGCGAAAGCTCCC (((..(((....))))))	46.1	-19
GTAAGGCGAAAGCCTAC (((.(((....))))))	46	-11.4
GAGTGGGGAAACCCACTC (((((((....)))))))	67.7	-29.8
GCCAGAGGAAACCCTGGC (((((.(....).)))))	52.4	-41
AGTGGGAAACCACT (((((....)))))	49.8	-19.5
GCTCCAACGAAAGTTAGC (((..(((....))))))	27.9	-11.8
GTTTGCGAAAGCAGAAC ((((((....))).)))	44.5	-13.7
GGACGGCCGAAAGGCTCC (((..(((....))))))	34.1	-10.8
GATCCCCGCCGGGATC ((((((....))))))	57.7	-40.3
GTCAGTGGAAACACTGAC (((((((....)))))))	64.5	-47.6
GATCGTTTTCACGATC ((((((....))))))	55.4	-45.2
CGAGTCCGGAAACGGTCG (((..(((....))))))	42.4	-12.3
GGGGCTGGAAACAGCCTC (.(((((....))))).)	59.8	-14.4
GATCACCCCAGTGATC ((((((....))))))	60	-44.7
GATAGCGAAAGCTAATC ((((((....))).)))	40.7	-12.8
GCAAAGCGAAAGCATAGC ((.(.((....)).).))	33.4	-9.41
GCTGTGCGAAAGCACCGC ((.((((....)))).))	58.7	-17.9
GTAACACGAAAGTGGTAC (((.(((....))).)))	55.1	-41.3
GCTTCGGGAAACTGAGGC ((.((.(....).)).))	36.5	-28.8
GAACTCCGAAAGGATTC (((.(((....))))))	37.1	-17
GATCCGCGGCCGGATC ((((((....))))))	56	-38.4

Sequence	Tm [1] [°C]	folding enthalpy [2] [kcal/mol]
GACATGCCGAAAGGCGTC (((..(((....))))))	41.2	-11.1
GAGTCGCGAAAGCGCCTC (((.(((....))).)))	54.8	-23.7
GAACTTGGAAACAAGTTC (((((((....)))))))	57.4	-39
GATTACGAAAGTAGATC ((((((....))).)))	29	-19
GATCTGTTGGCAGATC ((((((....))))))	54.2	-40.3
GATCTGCGCTCAGATC ((((((....))))))	49.3	-39.7
GTTTTCGAAAGAATAAC ((((((....))).)))	31.2	-12.9
GATCAGCGTCTGATC ((((((...))))))	49.9	-38.8
GGGGCTACGAAAGTACCC (((..(((....))))))	48	-22.1
GGGTCCGAAAGGAATCCC ((((((....)))..)))	46.7	-22.1
GATCGAACATCGATC ((((((...))))))	49	-37.3
GGCTATGCGAAAGCAGCC (((..(((....))))))	55.6	-27.3
GATCTGGAAGCAGATC ((((((....))))))	50.8	-37.8
GATCCTACTGAGGATC ((((((....))))))	50.6	-39.7
GATAGTGGAAACGCTATC (((((.(....).)))))	42.9	-25.7
GTCTGCGGAAACGCAAAC ((.((((....)))).))	38	-15.2
GATCTGCGTTCAGATC ((((((....))))))	48.8	-37.5
GAACAAGGAAACTCGTTC ((((.((....)).))))	27	-16.4
GACGTCGGAAACGACACC (..((((....))))..)	29.3	-10.5
GATTCCGAAAGGAGAATC ((((((....)))..)))	32.7	-17.4
GCAAACGAAAGTTATTGC ((((((....)))..)))	31.7	-18.5
GGGAGCGAAAGCTGACCC ((((((....)))..)))	45.9	-16.5
GCTGTGGAAACACAGC ((((((....))))))	68.7	-37.4

Sequence	Tm [1] [°C]	folding enthalpy [2] [kcal/mol]
GCTACCTCGAAAGAGAGC (((..(((....))))))	30.1	-16.3
GAACCCGAAAGGGAGTTC ((((((....)))..)))	40	-13.7
GGGAACGAAAGTTTTCCC ((((((....)))..)))	35.5	-19.1
CGGTGCCGGAAACGGCCG (((..(((....))))))	47.5	-9.28
GATGTGGGAAACCACACC (.(((((....))))).)	39	-14.1
GTGTTTGGAAACAAATAC ((.((((....)))).))	41.2	-29
GCTACCACGAAAGTGAGC (((..(((....))))))	33.3	-15.3
GGAGGAGGAAACTCCTTC (.(((((....))))).)	53.4	-28.7
GCGATGGGAAACTATCGC (((((.(....).)))))	55.9	-42
GTGTCCGAAAGGACCCAC ((((((....)))..)))	38.5	-8.57
GCTTCAGGAAACTGAGGC ((.((((....)))).))	47.7	-37.3
GAACTGCGAAAGCAATTC (((.(((....))).)))	36.7	-21.7
GGGCCCGAAAGGGATCCC ((((((....)))..)))	56.6	-14.9
GGAGTGGGAAACCACTTC (.(((((....))))).)	49.4	-20.2
GCGATGCGAAAGCCGCGC (((..((....))..)))	64.7	-27.7
CGCCTCGGAAACGAAGCG (((.(((....))).)))	48.3	-25.9
GCAAGACCGAAAGGTTGC (((..(((....))))))	48.2	-22.6
GGACGTGCGAAAGCATCC (((..(((....))))))	30.6	-9.73
ACTGAGAAATCAGT (((((....)))))	34.8	-19.8
GCGGTCTCGAAAGAGCGC (((..(((....))))))	58.6	-38.2
GTAGTCGAAAGACTTTAC ((((((....)))..)))	29.5	-13.7
GAGACCGAAAGGTTTCTC ((((((....)))..)))	50.6	-22.5
GTCACTGGAAACAGTGGC (.(((((....))))).)	53.7	-40.8

Sequence	Tm [1] [°C]	folding enthalpy [2] [kcal/mol]
GGGATAGCGAAAGCTCCC (((..(((....))))))	50.1	-21.8
GATCTGCTGTCAGATC ((((((....))))))	51.6	-32.2
GATCGATATATCGATC ((((((....))))))	56	-41
GATGCAGAAATGCATC ((((((....))))))	58.7	-36.7
GAGCAAGGAAACCTGCTC (((((.(....).)))))	48.5	-27.6
GACGGCGAAAGCCCGGTC ((((((....)))..)))	48.1	-13.2
GATGAGGGAAACCTCACC (.(((((....))))).)	35.5	-15.7
GATCCCGTCGGGGATC ((((((....))))))	64.1	-35.1
GGAAACGGAAACGTTTTC (.(((((....))))).)	46.8	-28.3
GATCAAGCCGTTGATC ((((((....))))))	46.5	-29.4
GCGGAGCACCGC ((((....))))	61.6	-11.2
GTTTGCCGAAAGGCCAAC (((.(((....))).)))	41.5	-20.9
GTTGTGGGAAACTACAGC (.(((.(....).))).)	32	-16.8
GCGGGGGCCGC ((((...))))	62.1	-9.27
GCGGCGGCGAAAGCCCGC (((..(((....))))))	65.6	-12.3
GCATTGCGAAAGCGAGGC ((.(.((....)).).))	59.1	-21
GATCCACTTCTGGATC ((((((....))))))	50.2	-34.8
GTCGTCGAAAGACTGAC ((((((....))).)))	47.5	-19.4
GATCTTACTGAAGATC ((((((....))))))	42.2	-26.9
GTCTTCGAAAGAAAGAC ((((((....))).)))	42.6	-21.8
GATCTCGCCCGAGATC ((((((....))))))	56.2	-39.2
GGACTCCGAAAGGAATCC (((.(((....))).)))	47.3	-30.5
CGCGGACAATTCCGCG ((((((....))))))	62.2	-30.5
